Screens deposited in PubChem BioAssay by several laboratories.
Compounds with a hit are over-represented: about 2% of the library has one in this group of screens.
INS promoter inh – inhibitors of insulin promoter-driven GFP, primary screen, imaging, TRM-6 cells (human fetal islet line), eGFP reporter, cell count | reporter expression induced with tamoxifen | inhibition, % at 2 µM | AID 1273, 2008 | hit rate 0.9% among 130,000;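 active = inhibition above the mean plus 3 SD, with well images judged a real hit on visual review, cut at about 60% in these data, passing the limit was not always enough; inconclusive = inhibition over the cutoff but images rejected on review; inactive = inhibition not above the cutoff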
HSV augment – enhancers of HSV replication in host cells, fold increase, host cell viability; HSV replication augmentation in cells; maximum fold increase; hit rate 0.005% among 220,000; AID 1956, 2009; in the data active = maximum fold increase above about 1.5; inconclusive = no clear call, values can overlap the other calls; tested in PC3 cells
Furin inhibitor – human furin inhibitors, primary screen, biochemical, fluorescence intensity; P09958; purified furin, fluorogenic substrate cleavage; inhibition, % at 20 µM or 30 µM; hit rate 0.061% among 220,000; AID 463115, 2010; in the data active = inhibition above about 25%
Target sequence (P09958 108-714 limits assumed): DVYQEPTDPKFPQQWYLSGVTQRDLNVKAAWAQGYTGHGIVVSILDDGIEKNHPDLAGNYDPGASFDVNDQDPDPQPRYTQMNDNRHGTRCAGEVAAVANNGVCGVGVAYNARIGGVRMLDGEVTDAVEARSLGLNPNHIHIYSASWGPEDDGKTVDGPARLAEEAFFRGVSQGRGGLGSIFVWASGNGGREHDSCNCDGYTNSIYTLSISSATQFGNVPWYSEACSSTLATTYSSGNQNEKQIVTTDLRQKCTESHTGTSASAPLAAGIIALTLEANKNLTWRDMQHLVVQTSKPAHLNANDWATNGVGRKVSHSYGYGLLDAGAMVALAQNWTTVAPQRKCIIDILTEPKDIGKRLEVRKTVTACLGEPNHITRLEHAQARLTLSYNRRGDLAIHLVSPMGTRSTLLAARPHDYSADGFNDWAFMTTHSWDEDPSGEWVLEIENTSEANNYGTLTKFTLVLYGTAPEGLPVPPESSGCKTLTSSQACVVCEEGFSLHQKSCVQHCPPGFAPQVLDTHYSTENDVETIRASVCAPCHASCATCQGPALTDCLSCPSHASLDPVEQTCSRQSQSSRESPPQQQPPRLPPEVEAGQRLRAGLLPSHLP
Autophagy HCS – autophagy modulators in MEF cells, primary screen, imaging, high-content, MEF GFP-LC3 | MEF GFP-LC3 puncta imaging; test concentration mostly 10 µM | calls only at 10 µM (by protocol) | hit rate 0.98% among 190,000 | AID 463193, 2010;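 active = percentage of spot-positive cells more than 3 SD above its plate mean, without a fluorescence outlier flag or 80% toxicity; inconclusive = no clear call, values can overlap the other calls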
Ins promoter up – insulin promoter activators in MIN6 cells, imaging, high-content screening, mouse beta cells | MIN6 insulin promoter-GFP reporter; hits give high values | z-score at 5 µM | hit rate 0.3% among 190,000 | AID 1625, 2009;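 active = z-score above 3 at 5 µM with at least 500 cells counted in the well; inconclusive = wells under 500 cells, flagged as cytotoxic or low count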
Dynein cargo inh – inhibitors of GR-EGFP nuclear translocation, primary screen, dynein cargo transport inhibitor project, imaging, high-content, 3617.4 mouse cells; z-score, hits read low; hit rate 0.47% among 220,000; test concentration mostly 20 µM; stimulated with dexamethasone, 1 µM; hits give low values;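 active = plate z-score of nuclear minus cytoplasmic receptor signal below a set negative limit, without overly bright fluorescence or cell loss, cut at about -3.5 in these data, passing the limit was not always enough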;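 note: z-score of nuclear minus cytoplasmic ring GR-EGFP intensity difference per well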
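Buffer or medium: tet-free, stripped-serum medium; reagent: dexamethasone at 1.0 µM final, 30 min; incubation: 48 h induction, 1 h compound, 30 min dex at 37 °C; measured by: formaldehyde fixation, Hoechst nuclear stain, 10x automated fluorescence imaging; read-out: nuclear-to-cytoplasmic GR-EGFP distribution per well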
Of the large screens only hits and unclear results are named; the others gave an inactive call; ! = a repeat was not active.

COc1ccc(N2C(=O)CC(Sc3nnc(-c4ccccc4)o3)C2=O)cc1 (stereo not given)	Dynein cargo inh -4.1 (no result: Ins promoter up)
O=[N+]([O-])c1ccccc1N/N=C/c1c[nH]c2ccccc12	none (no result: Ins promoter up)
N=c1c(S(=O)(=O)c2ccccc2)cc2c(=O)n3ccccc3nc2n1Cc1ccco1	none (no result: INS promoter inh)
CC(=O)C1=C(C)NC(SCC(=O)c2ccc(C)cc2)=C(C#N)C1c1ccco1 (stereo not given)	Autophagy HCS active
O=C(Cn1nnc(-c2ccccc2)n1)NNC(=O)c1ccco1	none (no result: INS promoter inh)
CN(C)CCCNC(=O)c1cc2c3ccccc3n(C)c2s1	Autophagy HCS active
COc1cc(/C=N/NC(=O)c2ccncc2)ccc1OC(=O)c1ccc([N+](=O)[O-])cc1	INS promoter inh 100
Cc1cc(C)c(OCC(=O)Nc2ccc(NC(=O)c3ccco3)cc2)c([N+](=O)[O-])c1	INS promoter inh 64.3
CN(C)C(C)(C)C#CCCCCC#CC(C)(C)N(C)C	INS promoter inh 70.7 (no result: Ins promoter up)
CSc1nnnn1-c1c(C)cccc1C	none (no result: INS promoter inh, Autophagy HCS)
CC(=O)Nc1ccc2sccc2c1	none
Cc1ccccc1SCc1noc(C(=O)NC(C)C)c1C(=O)O	Ins promoter up 3
COC(=O)Cn1c2ccc(OC)cc2c2nc3ccccc3nc21	none
COc1ccc2oc(=O)c(-c3nnc(NCc4ccco4)s3)cc2c1	Autophagy HCS active (no result: INS promoter inh)
O=C(NCCCN1CCOCC1)c1sc2ccccc2c1Cl	none (no result: INS promoter inh)
COc1cc(C(=O)NC(C(=O)Nc2cccc(C(C)=O)c2)C(C)C)cc(OC)c1OC (stereo not given)	none
CCOC(=O)C1CCCN(C(=O)c2cn(C)c3ccc(S(=O)(=O)N(C)C)cc3c2=O)C1 (stereo not given)	Autophagy HCS active (no result: INS promoter inh)
O=C(c1cccs1)c1no[n+]([O-])c1C(=O)c1cccs1	Ins promoter up 3.78
Cc1cc(C(=O)NCCCN(C)C)c2ccccc2n1	INS promoter inh 78
NC(=O)Cn1nnc(-c2ccc(C(F)(F)F)cc2)n1	Furin inhibitor 26
CC(=O)Nc1ccc(/C(C)=N/Nc2nc(Nc3ccccc3)nc(N3CCOCC3)n2)cc1	Autophagy HCS active (no result: INS promoter inh)
Cc1ccc(C(=O)NC(=S)Nc2nc(-c3cccc([N+](=O)[O-])c3)cs2)c(Cl)c1	INS promoter inh 85.7
Cc1ccc(OCC(=O)Nc2ccc(Cl)cc2)c(-n2nc3ccccc3n2)c1	Autophagy HCS active
O=C(CN1C(=O)c2ccccc2C1=O)N1CCN(C2c3ccccc3-c3ccccc32)CC1	none
O=C(COc1ccc(Cl)cc1Cl)NC(=O)N1CCCCC1	Furin inhibitor 32
CCOc1ccccc1NC(=O)CCSc1nc2n[nH]c(C)c2c(=N)n1-c1ccccc1Cl	Autophagy HCS active
CC1CCC(C(C)C)C(OC(=O)Cn2c(-c3ccc(Cl)cc3)[n+](C)c3ccccc32)C1 (stereo not given)	Ins promoter up inconclusive (no result: INS promoter inh, Autophagy HCS)
CC1=C(C)/C(=N\OS(=O)(=O)c2ccc(C)cc2)C=CC1=O	Dynein cargo inh -3.7
CCOc1cccc(-c2csc(C3COc4ccccc4O3)n2)c1 (stereo not given)	none (no result: INS promoter inh)
O=C(c1ccco1)N1CCN(C(=O)c2cc3c(=O)oc4ccccc4c3s2)CC1	Autophagy HCS active (no result: INS promoter inh)
O=C(N/N=C/c1c[nH]c2ccccc12)c1cccc([N+](=O)[O-])c1	none (no result: INS promoter inh, Ins promoter up)
O=C(Nc1ccc(Cl)cc1)c1cc2nc(-c3ccco3)cc(C(F)(F)F)n2n1	INS promoter inh 71.4
Clc1ccc(COn2ccnc2)cc1Cl	none (no result: INS promoter inh)
COc1cccc(C(=O)Nc2ccc(-c3nc4ccccc4o3)c(O)c2)c1	none (no result: INS promoter inh)
CN(C)C(C)(C)C#CCC(c1ccccc1)c1ccccc1	none (no result: INS promoter inh)
O=C(c1cccc(-c2ccc(O)cc2)c1)N1CCN(c2ccc(F)cc2)CC1	INS promoter inh 68.4
Cc1ccc(C(=O)Nc2ccc3cn[nH]c3c2)cc1S(=O)(=O)N1CCOCC1	none (no result: INS promoter inh)
CNC(=O)c1oc(-c2ccccc2)nc1C	none (no result: INS promoter inh)
CCc1nc(NCCN2CCOCC2)c2oc3ccccc3c2n1	INS promoter inh 85
Cc1ccc(NC(=O)c2cc(NC(=O)C3CC=CCC3C(=O)O)ccc2N2CCOCC2)cc1Cl (stereo not given)	none
CC1CCC(C(C)C)C(OC(=O)Cn2c(-c3ccc(Br)cc3)[n+](C)c3ccccc32)C1 (stereo not given)	Autophagy HCS active!
COc1cccc(CNC(=O)CCC2CCCN(C(=O)c3csc(C(C)C)n3)C2)c1 (stereo not given)	none (no result: INS promoter inh)
CC1(C)OC1COc1c2ccoc2cc2oc(=O)ccc12 (stereo not given)	none (no result: INS promoter inh)
Cc1nc2cc(C(F)(F)F)ccc2n1C	INS promoter inh 75
CC(C)N(C(=S)Nc1cccnc1)c1ccccc1	none (no result: INS promoter inh, Autophagy HCS)
COCCN1CN(S(=O)(=O)c2ccccc2)c2nc3ccccc3nc21	Ins promoter up 3.14
COC(=O)C1=C(N)n2c(s/c(=C\c3cccnc3)c2=O)=C(C(=O)OC)C1c1cccnc1 (stereo not given)	Ins promoter up 3.21
O=C(c1ccc(Br)s1)N1CCCC1	INS promoter inh 70
N=c1c2c(-c3ccccc3)c(-c3ccccc3)n(Cc3ccco3)c2ncn1Cc1ccco1	Autophagy HCS active
Cc1ccc(S(=O)(=O)NNC2CC(=O)N(c3ccc(Br)cc3)C2=O)cc1 (stereo not given)	Autophagy HCS active (no result: INS promoter inh)
COc1cc(OC)cc(C(=O)N2CCN(Cc3ccccc3Br)CC2)c1	none (no result: INS promoter inh)
CCOc1ccc(Cn2c3ccc(OC)cc3c3nc4ccccc4nc32)cc1OC	Autophagy HCS active
O=C(OCCCCN1C(=O)c2ccccc2C1=O)c1ccc(Br)o1	INS promoter inh 78.6
Nn1cc(-c2ccccc2)nc1SCC(=O)Nc1ccc(S(N)(=O)=O)cc1	none (no result: INS promoter inh, Autophagy HCS)
C/C(=N\NC(=O)CCCNc1ccc(C)cc1)c1ccccn1	INS promoter inh 64
O=C1c2ccccc2C(=O)N1CC(O)CNc1ccc(Br)cc1 (stereo not given)	INS promoter inh 72.4
c1ccc2c(c1)[nH]c1c(N3CCSCC3)ncnc12	INS promoter inh 94 (no result: HSV augment, Ins promoter up)
CC(C)N1CC=C2C(C#N)=C(N)C(C#N)(C#N)C(c3ccccc3)C2C1 (stereo not given)	HSV augment inconclusive, Autophagy HCS inconclusive (no result: Ins promoter up)
COCc1nnc(NC(=O)c2ccc(S(=O)(=O)N(CC(C)C)CC(C)C)cc2)o1	none (no result: INS promoter inh)
c1ccc2c(c1)[nH]c1c(N3CCCC3)ncnc12	none (no result: INS promoter inh)
Cc1ccc(C(=O)CSC2=C(C#N)C(c3ccco3)C3=C(CC(C)(C)CC3=O)N2)cc1 (stereo not given)	HSV augment inconclusive
CCSc1nnc(NC(=O)C(C)(C)C)s1	INS promoter inh 77.4
C/C(=N\N1CCN(C)CC1)c1ccc(Cl)c(Cl)c1	none (no result: INS promoter inh)
O=C(Nc1ccccc1)c1nn(-c2ccccc2)c(=O)cc1C(F)(F)F	Autophagy HCS active
Cc1nc(N/N=C/c2ccc(O)cc2)c2cnn(-c3ccccc3)c2n1	INS promoter inh 88.9
